Measurements taken from ChEMBL document CHEMBL2150881, “JD-5006 and JD-5037: peripherally restricted (PR) cannabinoid-1 receptor blockers related to SLV-319 (Ibipinabant) as metabolic disorder therapeutics devoid of CNS liabilities” (Bioorg Med Chem Lett, 2012).
Activity calls are given as the source filed them. The rule behind the calls is not given here.

Columns and labels:
[1] = target: Cannabinoid receptor 1 (Mus musculus) (UniProt P47746); conditions: Cerebellum, 30 mg/kg
Mus musculus [2] = test: In vivo receptor occupancy at CB1 receptor in mouse cerebellum assessed as inhibition of [3H]SR141716A binding at 3 mg/kg, po for 3 days measured after 1 hr post last dose; assay type: functional
How it was run: (§1)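 Chow-fed mice dosed orally once daily at 3 or 30 mg/kg for 3 consecutive days, killed 1 h after the last dose. [3H]SR141716A was given by lateral tail-vein injection 30 min before euthanasia. Hippocampus, cerebellum and brain stem (reference region) were scintillation-counted as DPM/mg. Binding potential = (receptor − reference)/reference. Occupancy (%) = 100 × (vehicle BP − drug BP)/vehicle BP. 5 animals per dose.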

Mus musculus [3] = test: Antidyslipidemic activity in DIO mouse model assessed as reduction in terminal ALT level at 3 to 30 mg/kg, po for 21 days; assay type: functional; parameters: scale not given: the % may be the effect or the level left; conditions: dose mg/kg 3-30
How it was run: (§2)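 Diet-induced obese mice dosed orally at 3, 10 and 30 mg/kg for 21 days alongside vehicle controls. Plasma triglycerides, ALT and terminal liver weight were measured at the end of dosing. p-values were given for each dose.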

Mus musculus [4] = test: Antidyslipidemic activity in DIO mouse model assessed as reduction in terminal liver weight at 3 to 30 mg/kg, po for 21 days; assay type: functional; parameters: scale not given: the % may be the effect or the level left; conditions: dose mg/kg 3-30
How it was run: as §2

Mus musculus [5] = test: Antidyslipidemic activity in DIO mouse model assessed as reduction in terminal fasting triglyceride level at 30 mg/kg, po for 21 days; assay type: functional; parameters: scale not given: the % may be the effect or the level left
How it was run: as §2

Mus musculus [6] = test: In vivo receptor occupancy at CB1 receptor in mouse hippocampus assessed as inhibition of [3H]SR141716A binding at 3 mg/kg, po for 3 days measured after 1 hr post last dose; assay type: functional
How it was run: as §1

Mus musculus [7] = test: In vivo receptor occupancy at CB1 receptor in mouse hippocampus assessed as inhibition of [3H]SR141716A binding at 30 mg/kg, po for 3 days measured after 1 hr post last dose; assay type: functional
How it was run: as §1

Mus musculus [8] = test: Antidyslipidemic activity in DIO mouse model assessed as reduction in terminal fasting triglyceride level at 3 mg/kg, po for 21 days; assay type: functional; parameters: scale not given: the % may be the effect or the level left
How it was run: as §2

[9] = (§3) Apparent permeability from apical to basolateral side in MDR expressing MDCK cells by LC-MS-MS analysis; assay type: ADME, cell-based, Canis lupus familiaris; conditions: dog, MDCK-MDR1
How it was run: (§4)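 Permeability measured across MDR-MDCK kidney cell monolayers, giving apparent permeability (Papp) in the apical-to-basolateral and basolateral-to-apical directions.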

Mus musculus [10] = test: Antidyslipidemic activity in DIO mouse model assessed as reduction in terminal fasting triglyceride level at 3 to 30 mg/kg, po for 21 days; assay type: functional; parameters: scale not given: the % may be the effect or the level left; conditions: dose mg/kg 3-30
How it was run: as §2

[11] = (§5) Apparent permeability from basolateral to apical side in MDR expressing MDCK cells by LC-MS-MS analysis; assay type: ADME, cell-based, Canis lupus familiaris; conditions: dog, MDCK-MDR1
How it was run: as §4

Cannabinoid receptor 2 = Cannabinoid receptor 2 (Homo sapiens, UniProt P34972); test: Displacement of 3[H]ligand from recombinant human CB2 receptor
How it was run: (§6)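 Radioligand displacement from human recombinant CB1 and CB2 protein by a [³H] ligand. Initial screen at two concentrations in duplicate, with values >100 nM estimated. Percent inhibition read at 100 nM. IC₅₀ taken from four-point concentration curves run in duplicate.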

Cannabinoid receptor 1 [12] = target: T1, Cannabinoid receptor 1 (Homo sapiens, UniProt P21554); test: Displacement of 3[H]ligand from recombinant human CB1 receptor
How it was run: as §6

Cannabinoid receptor 1 [13] = target: T1, Cannabinoid receptor 1; test: Inverse agonist activity against CB1 receptor expressed in human CHO cells assessed as effect on forskolin-stimulated cAMP level; assay type: functional, cell-based
MDCK [14] = test: as §3; assay type: ADME, cell-based, Canis lupus familiaris; conditions: dog, mdck
How it was run: as §4

MDCK [15] = test: as §5; assay type: ADME, cell-based, Canis lupus familiaris; conditions: dog, mdck
How it was run: as §4

MDCK [16] = test: Efflux ratio of permeability from […] in MDR expressing MDCK cells; assay type: ADME, cell-based, Canis lupus familiaris; conditions: dog, mdck
Mus musculus [17] = test: Antidiabetic activity in high fat diet-fed diabetes mouse model assessed as […] in insulin sensitivity at 20 mg/kg for 7 days by glucose tolerance test; assay type: functional, organism-based; parameters: dose 20 mg/kg
[18] = Plasma concentration in chow fed mouse at 20 mg/kg, po for 3 days measured after 1 hr post last dose; assay type: ADME, organism-based; parameters: dose 20 mg/kg, route oral
How it was run: (§7)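 Chow-fed mice were dosed orally at 100 or 20 mg/kg for 3 consecutive days. Plasma and brain were taken 1 h after the last dose. Proteins were precipitated with 3× volume ice-cold acetonitrile containing internal standard, then centrifuged 15 min at 4 °C. Analysis by LC/MS/MS against calibrators in plasma or brain homogenate (1000 to 1.6 nM). Brain is given as ng/gm and also as % of plasma.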

[19] = Drug uptake in chow fed mouse brain at 20 mg/kg, po for 3 days measured after 1 hr post last dose; assay type: ADME, organism-based; parameters: dose 20 mg/kg, route oral; conditions: read-out: Drug uptake
How it was run: as §7

Mus musculus [20] = test: Antidiabetic activity in high fat diet-fed diabetes mouse model assessed as reduction in glucose level at 20 mg/kg for 7 days by glucose tolerance test; assay type: functional, organism-based; parameters: dose 20 mg/kg
How it was run: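 Mice kept on high-fat diet for 14 weeks were given 20 mg/kg PO for seven days. They were then challenged with glucose at 2 g/kg body weight, and glucose elimination was followed.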

T1 sequence (P21554 whole entry): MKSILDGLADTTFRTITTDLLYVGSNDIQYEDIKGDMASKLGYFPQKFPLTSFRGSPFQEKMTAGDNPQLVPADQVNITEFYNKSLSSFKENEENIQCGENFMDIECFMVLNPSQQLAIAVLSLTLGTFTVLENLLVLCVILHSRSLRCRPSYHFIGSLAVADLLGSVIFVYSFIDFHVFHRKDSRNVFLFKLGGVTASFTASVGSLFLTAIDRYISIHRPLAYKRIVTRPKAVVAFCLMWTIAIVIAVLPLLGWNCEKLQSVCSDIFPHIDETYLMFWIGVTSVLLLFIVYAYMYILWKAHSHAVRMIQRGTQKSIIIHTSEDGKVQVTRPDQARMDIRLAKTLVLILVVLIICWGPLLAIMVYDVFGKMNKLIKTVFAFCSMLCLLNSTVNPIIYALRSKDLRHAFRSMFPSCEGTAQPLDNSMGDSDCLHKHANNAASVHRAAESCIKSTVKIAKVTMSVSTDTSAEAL
Sequence of Cannabinoid receptor 2 (P34972 whole entry): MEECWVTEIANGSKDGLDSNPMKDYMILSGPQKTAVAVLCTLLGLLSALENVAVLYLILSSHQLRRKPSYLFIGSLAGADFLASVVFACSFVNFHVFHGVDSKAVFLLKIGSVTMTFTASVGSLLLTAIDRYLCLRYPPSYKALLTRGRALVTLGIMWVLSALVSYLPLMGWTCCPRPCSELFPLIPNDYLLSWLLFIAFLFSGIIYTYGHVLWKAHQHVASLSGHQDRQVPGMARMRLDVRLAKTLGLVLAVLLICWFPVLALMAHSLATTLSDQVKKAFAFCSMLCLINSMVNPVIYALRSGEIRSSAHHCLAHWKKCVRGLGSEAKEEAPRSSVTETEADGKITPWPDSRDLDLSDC
Sequence of Cannabinoid receptor 1 (Mus musculus) (P47746 whole entry): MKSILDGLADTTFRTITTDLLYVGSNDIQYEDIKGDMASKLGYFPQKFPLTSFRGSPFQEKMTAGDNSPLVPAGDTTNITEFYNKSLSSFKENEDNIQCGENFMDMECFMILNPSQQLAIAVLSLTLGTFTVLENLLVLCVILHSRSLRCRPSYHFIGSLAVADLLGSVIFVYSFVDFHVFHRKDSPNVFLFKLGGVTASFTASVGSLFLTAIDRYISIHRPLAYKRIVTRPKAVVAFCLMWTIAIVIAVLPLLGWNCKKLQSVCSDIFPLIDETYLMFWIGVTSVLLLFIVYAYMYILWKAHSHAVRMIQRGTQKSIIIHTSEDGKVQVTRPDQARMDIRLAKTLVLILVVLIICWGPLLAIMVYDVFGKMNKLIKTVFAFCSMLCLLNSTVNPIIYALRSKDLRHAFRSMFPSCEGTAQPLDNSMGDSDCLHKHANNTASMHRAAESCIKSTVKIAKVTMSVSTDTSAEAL

| Compound | Occ [1] [%] | Occ (Mus musculus [2]) [%] | Activity (Mus musculus [3]) [%] | Activity (Mus musculus [4]) [%] | Occ (Mus musculus [6]) [%] | Occ (Mus musculus [7]) [%] | IC50 (Cannabinoid receptor 2) [µM] | IC50 (Cannabinoid receptor 1 [12]) [µM] | Activity (Mus musculus [17]) | Activity (Mus musculus [20]) | also measured |
| --- | --- | --- | --- | --- | --- | --- | --- | --- | --- | --- | --- |
| CN/C(=N\S(=O)(=O)c1ccc(Cl)cc1)N1CC(c2ccccc2)C(c2ccc(Cl)cc2)=N1 (racemic) [RAC-IBIPINABANT] | 102 | 15 | 56 | 25 | 15 | 100 | – | – | – | – | Activity (Mus musculus [5]): 19%; Activity (Mus musculus [8]): 22% |
| NC(=O)CN/C(=N\S(=O)(=O)c1ccc(Cl)cc1)N1CC(c2ccccc2)C(c2ccc(Cl)cc2)=N1 (racemic) [listing 1 of 2 here] | – | – | 49 | 17 | – | – | 5 | 0.018 | – | – | Papp A→B [9]: 1.8 ×10⁻⁶ cm/s; Activity (Mus musculus [10]): 26%; Papp B→A [11]: 60.5 ×10⁻⁶ cm/s; IC50 (Cannabinoid receptor 1 [13]): 0.018 µM |
| NC(=O)CNC(=O)CN/C(=N\S(=O)(=O)c1ccc(Cl)cc1)N1CC(c2ccccc2)C(c2ccc(Cl)cc2)=N1 (stereo unspecified) | – | – | – | – | – | – | > 5 | 0.025 | – | – | Papp (MDCK [14]): 0.2 ucm/s; Papp (MDCK [15]): 22.3 ×10⁻⁶ cm/s; Ratio (MDCK [16]): 112 |
| Cc1c(C(=O)NN2CCCCC2)nn(-c2ccc(Cl)cc2Cl)c1-c1ccc(Cl)cc1 [RIMONABANT] | 87 | 12 | – | – | 10 | 100 | – | – | Active | Active | concentration at 1 h [18]: 1200 ng/mL; concentration at 1 h [19]: 1080 ng/g |
| NC(=O)CN/C(=N\S(=O)(=O)c1ccc(Cl)cc1)N1CC(c2ccccc2)C(c2ccc(Cl)cc2)=N1 (racemic) [listing 2 of 2 here] | – | – | – | – | – | – | – | – | Active | Active | – |
